Data reported in ChEMBL document CHEMBL3400073, “Design, synthesis and biological evaluation of new hybrid anticonvulsants derived from N-benzyl-2-(2,5-dioxopyrrolidin-1-yl)propanamide and 2-(2,5-dioxopyrrolidin-1-yl)butanamide derivatives” (Bioorg Med Chem, 2015).
The source made the active and inactive calls. No cut-off for these calls is given here.

Legend:
Liver microsome = experiment: Drug metabolism in human liver microsomes assessed as metabolite formation treated with 50 uM 2-(2,5-Dioxopyrrolidin-1-yl)-N-(2-fluorobenzyl)propanamide pre-incubated at 37 degC for 5 mins before addition of NADPH regeneration system measured after 120 mins by UPLC-MS/MS method; type: ADME; details: 2 h
How it was run: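 Pooled human liver microsomes from adult males and females were used at 1 mg/ml in 0.1 M Tris-HCl, pH 7.4. After the 5 min preincubation, the NADPH regeneration system was added and the reaction ran for 120 min. It was quenched with cold methanol and centrifuged, and the supernatant was analysed by UPLC-MS/MS with ESI on a tandem quadrupole.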

Mus musculus [1] = experiment: Anticonvulsant activity in intraperitoneally dosed Albino Swiss CD1 mouse assessed as time to peak effect by maximal electroshock test; type: functional
Mus musculus [2] = experiment: Neurological toxicity in Albino Swiss CD1 mouse at 100 mg/kg, ip after 2 hrs by rotarod test; type: organism-based; set-up: dose 100 mg/kg, route intraperitoneal; details: in vivo
How it was run: (§1)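 Mice were trained on a 2 cm rod for 3 min, with unlimited trials, at least 24 h before testing. Each was then dosed ip at 100 mg/kg and tested at 10 rpm 0.5 h or 2 h later, in groups of 4. Failure to stay on the rod for at least 1 min indicated neurotoxicity.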

Mus musculus [3] = experiment: Neurological toxicity in Albino Swiss CD1 mouse at 100 mg/kg, ip after 0.5 hrs by rotarod test; type: organism-based; set-up: dose 100 mg/kg, route intraperitoneal; details: in vivo; how it was run: as §1
Mus musculus [4] = experiment: Anticonvulsant activity in intraperitoneally dosed Albino Swiss CD1 mouse by maximal electroshock test; type: functional; details: Albino Swiss CD1, ip
How it was run: (§2)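 Male CD-1 mice were dosed ip (0.1 mL/10 g, methylcellulose vehicle), at least four dose groups of 6 mice each. Protection in MES meant no hindlimb tonic extension after a 25 mA, 50 Hz, 0.2 s ear-electrode shock. Protection in scPTZ meant no clonus over 30 min.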

Mus musculus [5] = organism: Mus musculus; experiment: Protective index, ratio of neurotoxic TD50 in Albino Swiss CD1 mouse by rotarod test to anticonvulsant ED50 in Albino Swiss CD1 mouse by maximal electroshock test
How it was run: (§3)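 The protective index is the rotarod TD50 divided by the MES or scPTZ ED50. Each value came from ip dosing in male CD-1 mice with probit analysis, and the reference drugs were tested under the same conditions.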

Mus musculus [6] = experiment: Anticonvulsant activity in intraperitoneally dosed Albino Swiss CD1 mouse assessed as time to peak effect after 2 hrs by subcutaneous pentylenetetrazole test; type: functional
Mus musculus [7] = experiment: Anticonvulsant activity in intraperitoneally dosed Albino Swiss CD1 mouse after 2 hrs by subcutaneous pentylenetetrazole test; type: functional; how it was run: as §2
Mus musculus [8] = experiment: Protective index, ratio of neurotoxic TD50 in Albino Swiss CD1 mouse by rotarod test to anticonvulsant ED50 in Albino Swiss CD1 mouse by subcutaneous pentylenetetrazole test; how it was run: as §3
Mus musculus [9] = experiment: Anticonvulsant activity in intraperitoneally dosed Albino Swiss CD1 mouse by subcutaneous pentylenetetrazole test; type: functional; how it was run: as §2
Mus musculus [10] = experiment: Anticonvulsant activity in Albino Swiss CD1 mouse at 100 mg/kg, ip after 2 hrs by maximal electroshock test; type: functional, organism-based; set-up: dose 100 mg/kg
How it was run: (§4)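 Male CD-1 mice, 16–26 g, in groups of 4, each mouse used once, were given 100 mg/kg ip (0.1 mL/10 g, methylcellulose vehicle). MES used 25 mA, 500 V, 50 Hz delivered by ear electrodes for 0.2 s, and absence of hindlimb tonic extension counted as protection. In scPTZ, mice without clonic convulsions over 30 min of observation counted as protected. Both tests were run 0.5 h or 2 h after dosing.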

[11] = Neurological toxicity in intraperitoneally dosed Albino Swiss CD1 mouse by rotarod test; type: organism-based; details: in vivo, ip
How it was run: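 Mice trained on the rotarod were given various ip doses, four groups in all, and tested at 10 rpm. Failure to stay on the rod for at least 1 min indicated neurotoxicity.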

Mus musculus [12] = experiment: Anticonvulsant activity in intraperitoneally dosed Albino Swiss CD1 mouse after 0.5 hrs by maximal electroshock test; type: functional; how it was run: as §2
Mus musculus [13] = experiment: Anticonvulsant activity in Albino Swiss CD1 mouse at 100 mg/kg, ip after 0.5 hrs by subcutaneous pentylenetetrazole test; type: functional, organism-based; set-up: dose 100 mg/kg; how it was run: as §4
Mus musculus [14] = experiment: Anticonvulsant activity in Albino Swiss CD1 mouse at 100 mg/kg, ip after 2 hrs by subcutaneous pentylenetetrazole test; type: functional, organism-based; set-up: dose 100 mg/kg; how it was run: as §4
Mus musculus [15] = experiment: Anticonvulsant activity in intraperitoneally dosed Albino Swiss CD1 mouse after 0.5 hrs by subcutaneous pentylenetetrazole test; type: functional; how it was run: as §2
Mus musculus [16] = experiment: Anticonvulsant activity in Albino Swiss CD1 mouse at 100 mg/kg, ip after 0.5 hrs by maximal electroshock test; type: functional, organism-based; set-up: dose 100 mg/kg; how it was run: as §4
Mus musculus [17] = experiment: Potency index, ratio of ED50 for […] acid to ED50 for compound in intraperitoneally dosed Albino Swiss CD1 mouse by subcutaneous pentylenetetrazole test; type: functional
Mus musculus [18] = experiment: Ratio of protective index for […] acid to protective index for compound in intraperitoneally dosed Albino Swiss CD1 mouse
Mus musculus [19] = experiment: Anticonvulsant activity in intraperitoneally dosed Albino Swiss CD1 mouse after 2 hrs by maximal electroshock test; type: functional; how it was run: as §2
HEK293 = experiment: Antiproliferative activity against HEK293 cells at 0.01 to 250 uM after 48 hrs by formazan based EZ4U assay; type: cell-based; details: human, hek293, 48 h
How it was run: (§5)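 HEK-293 cells (1.5 × 10^4/well) and IMR-32 cells (2 × 10^4/well) were grown in DMEM with 10% FBS for 24 h to 60% confluence. Compound was diluted from a 25 mM DMSO stock to 0.01–250 µM final, with DMSO at or below 1%, and incubated 48 h at 37 °C in 5% CO2. EZ4U reagent was added for 5 h, then absorbance was read at 492 nm.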

[20] = Cytotoxic activity against human IMR32 cells at 0.01 to 250 uM after 48 hrs by formazan based EZ4U assay; type: cell-based; details: imr-32, 48 h; how it was run: as §5

| Structure (SMILES) | Time (Mus musculus [1]) [h] | Activity (Mus musculus [2]) | Activity (Mus musculus [3]) | ED50 (Mus musculus [4]) [mg/kg] | Ratio TD50/ED50 (Mus musculus [5]) | Time (Mus musculus [6]) [h] | MED50 (Mus musculus [7]) [mg/kg] | Ratio TD50/ED50 (Mus musculus [8]) | ED50 (Mus musculus [9]) [mg/kg] | Activity (Mus musculus [10]) | TD50 [11] [mg/kg] | MED50 (Mus musculus [12]) [mg/kg] | Activity (Mus musculus [14]) | MED50 (Mus musculus [15]) [mg/kg] | Activity (Mus musculus [16]) | further results |
| --- | --- | --- | --- | --- | --- | --- | --- | --- | --- | --- | --- | --- | --- | --- | --- | --- |
| O=C(NCc1ccccc1F)C(CO)N1C(=O)CCC1=O (stereo not given) |  |  |  |  |  |  |  |  |  |  |  |  |  |  |  | Drug metabolism (Liver microsome): metabolite_detected |
| CC(C(=O)NCc1ccc(C(F)(F)F)cc1)N1C(=O)CCC1=O (racemic) | 0.5 | Non-toxic | Non-toxic | 80 | 1.78 | 2 | 100 | 2.62 | 54.5 | inactive | 143 | 100 |  |  |  | Activity (Mus musculus [13]): inactive |
| CCC(C(=O)NCc1ccccc1)N1C(=O)CCC1=O (racemic) | 0.5 | Non-toxic | Non-toxic | 73.3 | 4.26 | 0.5 |  | 3.46 | 90.3 | inactive | 312 | 100 | inactive | 100 |  |  |
| CCC(C(=O)NCc1ccccc1Cl)N1C(=O)CCC1=O (racemic) | 0.5 | Non-toxic | Non-toxic | 113 | 3.7 | 0.5 | 100 | 5.47 | 76.4 | inactive | 418 | 100 |  | 100 |  |  |
| CCC(C(=O)NCc1ccc(Cl)cc1)N1C(=O)CCC1=O (racemic) | 0.5 | Non-toxic | Non-toxic | 95.3 | 1.83 | 0.5 | 100 | 3.43 | 50.8 | inactive | 174 | 100 |  | 100 |  |  |
| CCC(C(=O)NCc1ccccc1F)N1C(=O)CCC1=O (racemic) | 0.5 | Non-toxic | Non-toxic |  |  | 0.5 | 100 | 5.27 | 65.7 | inactive | 346 |  |  | 100 | inactive |  |
| CCC(C(=O)NCc1cccc(F)c1)N1C(=O)CCC1=O (racemic) | 0.5 | Non-toxic | Non-toxic |  |  | 0.5 |  | 6.89 | 47.4 | inactive | 327 |  | inactive | 100 | inactive | Ratio ED50 (Mus musculus [17]): 2.96; Ratio (Mus musculus [18]): 3.05 |
| CCC(C(=O)NCc1ccc(F)cc1)N1C(=O)CCC1=O (racemic) | 0.5 | Non-toxic | Non-toxic |  |  | 0.5 |  | 3.22 | 83.4 | inactive | 268 |  | inactive | 100 | inactive |  |
| CCC(C(=O)NCc1ccccc1C(F)(F)F)N1C(=O)CCC1=O (racemic) | 0.5 | Non-toxic | Non-toxic | > 150 |  | 0.5 | 100 |  |  | inactive |  |  |  |  | inactive | Activity (Mus musculus [13]): inactive |
| CCC(C(=O)NCc1cccc(C(F)(F)F)c1)N1C(=O)CCC1=O (racemic) | 0.5 | Non-toxic | Non-toxic |  |  | 0.5 |  | 2.12 | 77.4 | inactive | 163 |  | inactive | 100 | inactive |  |
| CC1CC(=O)N(C(C)C(=O)NCc2ccc(C(F)(F)F)cc2)C1=O (racemic) | 2 | Non-toxic | Non-toxic | > 150 |  | 2 |  |  |  |  |  |  | inactive |  | inactive | MED50 (Mus musculus [19]): 100 mg/kg; Activity (Mus musculus [13]): inactive |
| CC(C(=O)NCc1ccc(Cl)cc1)N1C(=O)CCC1=O (racemic) | 0.5 | Non-toxic | Non-toxic | 91.8 | 2.48 | 0.5 |  | 5.23 | 43.6 | inactive | 228 | 100 | inactive | 100 |  |  |
| CC(C(=O)NCc1ccccc1F)N1C(=O)CCC1=O (racemic) | 0.5 | Non-toxic | Non-toxic |  |  | 0.5 |  |  |  | inactive |  | 100 | inactive | 100 |  | Activity (HEK293): Non-toxic; Activity [20]: Non-toxic |
